Published values of several laboratories.
Compare with care: the assays were run in different laboratories.
PRMT3: Protein arginine N-methyltransferase 3 (PRMT3, Homo sapiens, UniProt O60678)
LDHA: L-lactate dehydrogenase A chain (LDHA, Homo sapiens, UniProt P00338)
TDP1: Tyrosyl-DNA phosphodiesterase 1 (TDP1, Homo sapiens, UniProt Q9NUW8)
PTPN1: Tyrosine-protein phosphatase non-receptor type 1 (PTPN1, Homo sapiens, UniProt P18031)
PDE7A: High affinity 3',5'-cyclic-AMP phosphodiesterase 7A (PDE7A, Homo sapiens, UniProt Q13946)

| Structure (SMILES) | target | observed | action | technique | pH | IC50 |
| --- | --- | --- | --- | --- | --- | --- |
| OC[C@H]1O[C@@H](n2cnc3c(NCCCc4ccccc4)ncnc32)[C@H](O)[C@@H]1O | PRMT3 | enzyme activity | inhibitor | fluorescence | – | > 100 µM |
| Cc1nc2ccc(NC(=O)CCNC(=O)CCCc3ccc(CC(C(=O)O)C(=O)O)cc3)cc2s1 | LDHA | enzyme activity | inhibitor | – | – | 1.2 µM |
| COc1cc2c(OC)nc3c4cc5c(cc4cc(OCCCN4CCC(N6CCCCC6)CC4)c3c2cc1OC)OCO5 | TDP1 | enzyme activity | inhibitor | fluorescence | – | 6.4 µM |
| CCCCN1/C(=C/C=C(Br)/C=C/C2=[N+](CCCC)c3ccc(Br)cc3C2(C)C)C(C)(C)c2cc(Br)ccc21 | PRMT3 | enzyme activity | inhibitor | radiometric | – | 4.09 µM |
| Nc1ncnc2c1ncn2[C@@H]1O[C@H](CSCCCNC(=O)NCc2ccccc2)[C@@H](O)[C@H]1O | PRMT3 | enzyme activity | inhibitor | fluorescence | – | 70 µM |
| C[C@@H]1C[C@H]2O[C@@H]2/C=C\C=C\C(=O)Cc2cc(O)cc(O)c2C(=O)O1 | Mitogen-activated protein kinase kinase kinase 7 (MAP3K7, Homo sapiens, UniProt O43318) | enzyme activity | inhibitor | ATP luminescence | – | > 10 µM |
| COc1cc2c(OC)nc3c4cc5c(cc4cc(OCCCN(C)C)c3c2cc1OC)OCO5 | TDP1 | enzyme activity | inhibitor | fluorescence | – | 1.7 µM |
| CCn1ncc2c1-c1cnc(N)c(c1)O[C@H](C)c1cc(F)ccc1-c1nn(C)nc1C2 | High affinity nerve growth factor receptor (NTRK1, Homo sapiens, UniProt P04629) | enzyme activity | inhibitor | radiometric | – | 0.144 µM |
| C[C@@H]1O[C@@H](O[C@@H]2[C@@H](O)[C@H](OCCc3ccc(O)c(O)c3)O[C@H](CO)[C@H]2OC(=O)/C=C/c2ccc(O)c(O)c2)[C@H](O)[C@H](O)[C@H]1O | LDHA | enzyme activity | inhibitor | – | pH 7.4 | > 500 µM |
| CCOc1ccc2c(-c3cc(C)nc(Nc4cc(OC)cc(C(F)(F)F)c4)n3)cnn2n1 | Homeodomain-interacting protein kinase 3 (HIPK3, Homo sapiens, UniProt Q9H422) | enzyme activity | inhibitor | – | – | > 10 µM |
| Nc1ncnc2c1ncn2[C@@H]1O[C@H](CSCCNC(=O)NCCCc2ccccc2)[C@@H](O)[C@H]1O | PRMT3 | enzyme activity | inhibitor | fluorescence | – | > 100 µM |
| O=C1C[C@@H](c2cc(O)cc(O)c2)Oc2cc(O)ccc21 | Amine oxidase [flavin-containing] A (MAOA, Homo sapiens, UniProt P21397) | enzyme activity | inhibitor | – | – | 13.6 µM |
| CN(C)CCCN1c2ccccc2CCc2ccc(Cl)cc21 | Glutathione reductase, mitochondrial (GSR, Homo sapiens, UniProt P00390) | enzyme activity | inhibitor | absorbance | – | > 100 µM |
| O=C(CC(=O)c1cccc(N(Cc2ccccc2)Cc2ccccc2)c1)C(=O)N1CCN(C(=O)C(=O)CC(=O)c2cccc(N(Cc3ccccc3)Cc3ccccc3)c2)CC1 | PTPN1 | enzyme activity | inhibitor | absorbance | pH 7 | 2.8 µM |
| CC1=C[C@@]2(C[C@H](C)[C@H]3CC=C(C)[C@@H](O[C@@H]4O[C@H](CO)[C@@H](O)[C@H](O)[C@H]4O)[C@@H]3O2)OC1=O | PTPN1 | enzyme activity | inhibitor | – | – | 91.3 µM |
| COc1ccc(C2=NN(C3CCCCCC3)C(=O)[C@@H]3CC=CC[C@H]23)cc1-c1ccc(C(N)=O)cc1 (relative stereo) | PDE7A | enzyme activity | inhibitor | – | – | > 10 µM |
| COc1cc(C[C@H]2C(=O)OC[C@@H]2Cc2ccc(OC)c(OC)c2)ccc1O | PDE7A | enzyme activity | inhibitor | – | – | > 20 µM |
| CC(C)(C)n1nc(-c2ccc3nc(OC4CC4)ccc3c2)c(C(N)=O)c1N | Receptor-interacting serine/threonine-protein kinase 2 (RIPK2, Homo sapiens, UniProt O43353) | cell-free assay | – | – | – | 0.2 µM |
| Nc1ncnc2c1ncn2[C@@H]1O[C@H](COP(=O)(O)OP(=O)(O)O)[C@@H](O)[C@H]1O | Nucleotide-binding oligomerization domain-containing protein 1 (NOD1, Homo sapiens, UniProt Q9Y239) | ligand displacement | – | FP | – | 0.19 µM |
